ChEMBL document CHEMBL4196176, “Structure-Based Design of MptpB Inhibitors That Reduce Multidrug-Resistant Mycobacterium tuberculosis Survival and Infection Burden in Vivo” (J Med Chem, 2018)
Substitutions are numbered along the chain they refer to. Active and inactive are the calls of the source. The calls are words filed in the database; no cut-off is given here.

Experiments:
[1] = target: T1, Phosphotyrosine protein phosphatase (Mycobacterium tuberculosis) (UniProt A0A045ISB3); experiment: Inhibition of multi-drug resistant Mycobacterium tuberculosis Beijing-W_565 ptpB infected in human THP1 cells assessed as reduction in intracellular bacterial burden at 20 to 100 uM after 72 hrs post infection relative to DMSO-treated control; format: cell-based
T1 sequence (whole entry): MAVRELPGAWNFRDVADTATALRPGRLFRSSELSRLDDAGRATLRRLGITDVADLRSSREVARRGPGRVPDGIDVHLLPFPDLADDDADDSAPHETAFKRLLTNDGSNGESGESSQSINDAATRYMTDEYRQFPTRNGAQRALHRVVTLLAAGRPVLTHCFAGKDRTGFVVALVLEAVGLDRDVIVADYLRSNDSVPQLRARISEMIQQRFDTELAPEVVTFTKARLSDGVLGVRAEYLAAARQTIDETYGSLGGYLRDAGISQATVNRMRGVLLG
Outline: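 PMA-differentiated THP1 cells (1 × 10^6/well) in RPMI with 10% FBS. Inhibitor (0, 20 or 80 μM in DMSO) added, then infected with thawed M. tuberculosis at MOI 1:1 for 3 h and washed 4 times. Medium and inhibitor renewed at 24 h. Cells lysed in 0.05% SDS at 72 h; CFU plated in duplicate and counted after 3 weeks. Triplicate.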

[2] = system: Mycobacterium tuberculosis variant bovis BCG; experiment: Antibacterial activity against Mycobacterium bovis BCG Pasteur assessed as reduction in extracellular growth at 80 uM; format: functional, organism-based
[3] = target: T2, Phosphotyrosine protein phosphatase ptpB (Mycobacterium bovis (strain BCG / Pasteur 1173P2)) (UniProt A0A0H3M0T0); experiment: Inhibition of Mycobacterium bovis BCG Pasteur ptpB infected in mouse J774A.1 cells assessed as reduction in intracellular bacterial burden up to 500 uM after 72 hrs post infection relative to treated-DMSO control; format: cell-based; conditions: Mycobacterium tuberculosis variant bovis BCG
T2 sequence (whole entry): T1 sequence (whole entry) with D105G
Outline: (§1)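 J774A.1 mouse macrophages in DMEM with 10% heat-inactivated FBS, seeded at 2 × 10^3/well overnight. Pretreated with inhibitor in DMSO or DMSO alone, then infected with BCG Pasteur at MOI 10:1 for 4 h and washed (time 0). Medium and inhibitor renewed at 24 h. Cells lysed in 0.05% Tween 80 at 72 h; CFU counted on 7H10 after 3 weeks. Triplicate, ≥3 experiments.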

[4] = target: T2, Phosphotyrosine protein phosphatase ptpB (Mycobacterium bovis (strain BCG / Pasteur 1173P2)); experiment: Inhibition of Mycobacterium bovis BCG Pasteur ptpB infected in mouse J774A.1 cells assessed as reduction in intracellular bacterial burden at 5 uM after 72 hrs post infection in presence of rifampicin; format: cell-based; conditions: Mycobacterium tuberculosis variant bovis BCG; outline: as §1
[5] = target: T2, Phosphotyrosine protein phosphatase ptpB (Mycobacterium bovis (strain BCG / Pasteur 1173P2)); experiment: Inhibition of Mycobacterium bovis BCG Pasteur ptpB infected in mouse J774A.1 cells assessed as reduction in intracellular bacterial burden at 5 uM after 72 hrs post infection in presence of isoniazid; format: cell-based; conditions: Mycobacterium tuberculosis variant bovis BCG; outline: as §1
[6] = target: T2, Phosphotyrosine protein phosphatase ptpB (Mycobacterium bovis (strain BCG / Pasteur 1173P2)); experiment: Inhibition of Mycobacterium bovis BCG Pasteur ptpB infected in mouse J774A.1 cells assessed as reduction in intracellular bacterial burden at 10 to 120 uM after 24 hrs post infection; format: cell-based; conditions: Mycobacterium tuberculosis variant bovis BCG; outline: as §1
[7] = target: T2, Phosphotyrosine protein phosphatase ptpB (Mycobacterium bovis (strain BCG / Pasteur 1173P2)); experiment: Inhibition of Mycobacterium bovis BCG Pasteur ptpB infected in mouse J774A.1 cells assessed as reduction in intracellular bacterial burden at 10 to 120 uM after 72 hrs post infection relative to DMSO-treated control; format: cell-based; conditions: Mycobacterium tuberculosis variant bovis BCG; outline: as §1
[8] = target: T2, Phosphotyrosine protein phosphatase ptpB (Mycobacterium bovis (strain BCG / Pasteur 1173P2)); experiment: Inhibition of Mycobacterium bovis BCG Pasteur ptpB infected in mouse J774A.1 cells assessed as reduction in intracellular bacterial burden at 80 uM after 72 hrs post infection; format: cell-based; conditions: Mycobacterium tuberculosis variant bovis BCG; outline: as §1
[9] = system: Mycobacterium tuberculosis variant bovis BCG; experiment: Antibacterial activity against Mycobacterium bovis BCG Pasteur infected in mouse J774A.1 cells assessed as reduction in bacterial burden at 0.1 ug/ml after 72 hrs post infection relative to control; format: functional; design: scale not given: the % may be the effect or the level left; outline: as §1
[10] = system: Mycobacterium tuberculosis variant bovis BCG; experiment: Antibacterial activity against Mycobacterium bovis BCG Pasteur infected in mouse J774A.1 cells assessed as reduction in bacterial burden at 0.3 ug/ml after 72 hrs post infection relative to control; format: functional; design: scale not given: the % may be the effect or the level left; outline: as §1
[11] = target: T1, Phosphotyrosine protein phosphatase (Mycobacterium tuberculosis); experiment: Inhibition of multi-drug resistant Mycobacterium tuberculosis Beijing-W_565 ptpB infected in human THP1 cells assessed as reduction in intracellular bacterial burden at 20 to 80 uM after 72 hrs post infection relative to DMSO-treated control; format: cell-based
Outline: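 THP1 cells (1 × 10^6/well) were PMA-treated overnight. Inhibitor (20 or 80 μM, in DMSO) was added in RPMI with 10% FBS before infection with thawed bacteria at MOI 1:1. Washed four times after 3 h; inhibitor re-added at 24 h. At 72 h, cells lysed in 0.05% SDS and CFU plated (duplicate 10-fold dilutions, 7H10, 3 weeks); triplicates.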

Cc1onc(C(=O)O)c1-c1cccc(-c2cc(Cl)c(O)c(Cl)c2)c1
inhibition [1]: < 74%
Activity [2]: inactive
inhibition [3]: < 84%
inhibition [4]: > 93%
inhibition [5]: > 93%

O=C(O)c1noc(-c2ccccc2)c1-c1cccc(-c2cc(Cl)c(O)c(Cl)c2)c1
inhibition [6]: Active
inhibition [7]: 81 to 87%

O=C(O)c1noc(-c2ccccc2)c1-c1cccc(-c2ccc(O)cc2)c1
inhibition [8]: Active
inhibition [6]: Active
inhibition [7]: 81 to 87%

O=C(O)c1noc(-c2ccccc2)c1-c1cccc(-c2cc(Cl)c(O)c([N+](=O)[O-])c2)c1
inhibition [8]: Active
inhibition [6]: Active
inhibition [7]: 81 to 87%

NNC(=O)c1ccncc1 [ISONIAZID]
Activity [9]: <25%

CO[C@H]1/C=C/O[C@@]2(C)Oc3c(C)c(O)c4c(O)c(c(/C=N/N5CCN(C)CC5)c(O)c4c3C2=O)NC(=O)/C(C)=C\C=C\[C@H](C)[C@H](O)[C@@H](C)[C@@H](O)[C@@H](C)[C@H](OC(C)=O)[C@@H]1C [RIFAMPIN]
Activity [10]: <25%

O=C(O)c1noc(-c2ccccc2)c1-c1cccc(-c2ccc(O)c(Cl)c2)c1
inhibition [8]: Active
inhibition [6]: Active
inhibition [7]: 81 to 87%

COC(=O)c1c(O)cccc1OC/C=C/c1cccc(-c2cc(C(=O)O)no2)c1 [ISOXAZOLECARBOXYLIC ACID]
inhibition [11]: Active

O=C(O)c1noc(-c2ccccc2)c1-c1cccc(-c2ccc(O)c(F)c2)c1
inhibition [8]: Active
inhibition [6]: Active
inhibition [7]: 81 to 87%
